Shown are actives, neighbours in structure and some others; about 1.9% of the full set was active somewhere.
UBC13 polyUb = blocks human UBC13 polyubiquitin chain formation. TR-FRET. 330,000 compounds, 0.47% hits. inhibition, % at 20 µM. AID 485273. P61088; in the data active means inhibition above about 45%, passing the limit was not always enough
SR-BI DiI inh = inhibitors of mouse SR-BI mediated HDL lipid uptake; ldlA[mSR-BI] CHO cells, DiI-HDL uptake fluorescence, 3 h; AID 488896; Q61009; inhibition, % at 12.5 µM; 320,000 compounds, 0.96% hits;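 active means mean replicate inhibition of at least 70% and a set share of replicates each scoring 70 or more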;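 further: 0% = median of neutral control wells and 100% = median of positive control wells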
Target sequence (Q61009 whole entry, looked up): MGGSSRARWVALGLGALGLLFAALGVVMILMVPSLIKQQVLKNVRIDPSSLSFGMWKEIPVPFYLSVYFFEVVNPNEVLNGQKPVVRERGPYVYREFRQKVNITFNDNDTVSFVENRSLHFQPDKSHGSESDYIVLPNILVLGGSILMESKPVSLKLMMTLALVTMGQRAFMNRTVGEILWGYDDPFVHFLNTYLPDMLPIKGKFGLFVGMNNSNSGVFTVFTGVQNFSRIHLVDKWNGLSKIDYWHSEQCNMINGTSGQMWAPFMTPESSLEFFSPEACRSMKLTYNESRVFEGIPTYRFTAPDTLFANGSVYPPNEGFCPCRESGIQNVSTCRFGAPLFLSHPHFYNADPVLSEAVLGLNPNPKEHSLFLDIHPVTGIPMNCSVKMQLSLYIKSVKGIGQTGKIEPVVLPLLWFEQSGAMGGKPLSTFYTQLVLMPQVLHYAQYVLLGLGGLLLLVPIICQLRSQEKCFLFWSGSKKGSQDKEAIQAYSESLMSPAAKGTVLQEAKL
SR-BI uptake up = enhances SR-BI lipid uptake from DiI-HDL; activation, % at 12.5 µM; AID 504775; CHO ldlA[mSR-BI] cells, DiI-HDL uptake fluorescence, 3 h; 100 = double the neutral-control signal; 320,000 compounds, 0.096% hits;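 active means mean replicate activation of at least 60% and every replicate at or above 60%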;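 further: 0% = median plate neutral-control signal and 100% = twice that signal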
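system = CHO ldlA[mSR-BI] cells, LDL receptor-null, SR-BI overexpressing | medium = Ham's F12 with 0.5% BSA, HEPES 25 mM, pH 7.4 | probe or stimulus = DiI-HDL 10 µg/mL | compound dosing = single-point compound dose | incubation = compound exposure 3 h, 37 °C | technique = DiI fluorescence, bottom read | read-out = cell-associated DiI fluorescence as measure of HDL uptake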
Neddyl block = inhibitors of human cullin neddylation; 360,000 compounds, 0.58% hits; inhibition, % at 25 µM; AID 651699; P61081+Q13564; TR-FRET cullin neddylation, biochemical; in the data active means inhibition above about 36%
Neddyl inh conf = cullin neddylation inhibition, confirmation. TR-FRET cullin neddylation biochemical assay. shares compounds with Neddyl block. AID 652217. 1,800 compounds, 13% hits. calls only at 25 µM; in the data active means inhibition above about 40%;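 further: neddylation substrate is the cullin 1 ring ligase complex with SKP2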
The depositor's hits bear a star; i = inactive; x = no result shown; + = active, no number.

SMILES	UBC13 polyUb	SR-BI DiI inh	SR-BI uptake up	Neddyl block	Neddyl inh conf
CSc1ccc(/C=N/NC(=O)c2ccc(-n3cnnn3)cc2)cc1	-6	24	-24	49*	i
COc1cc(C(=O)Oc2ccccc2/C=N/NC(=O)c2ccc(C)c(Cl)c2)cc(OC)c1OC	0	115*	-115	6	x
CCN(CC)c1ccc(/C=N/NC(=O)Cc2ccc(OC)c(OC)c2)cc1	8	22	-22	49*	+
CCC(C)N(C(=O)CN1C(=O)NC2(CCc3ccccc32)C1=O)C1CCS(=O)(=O)C1 (stereo not given)	-2	-12	12	7	x
Cc1ccc(Cn2c(=N)c(C(=O)NCCN3CCOCC3)cc3c(=O)n4ccccc4nc32)cc1	-7	4	-4	62*	+
CC1CCc2c(nc3ncnn3c2N2CCN(c3ccccc3F)CC2)C1 (stereo not given)	-4	-11	11	-10	x
CCn1c(C(=O)NCc2cccnc2)cc2sc(Cl)cc21	9	-418	418*	-3	x
COc1ccc(-c2cn3cccnc3n2)cc1NC(=O)c1cccs1	8	38	-38	55*	+
O=C(NNc1c2ccccc2nc2ccccc12)C12CC3CC(CC(C3)C1)C2	-68	14	-14	3	x
Nc1nc2n(n1)C(c1cccc(Br)c1)CC(c1ccc(F)cc1)N2 (stereo not given)	8	16	-16	39*	i
COc1ccc(OC)c(NC(=O)C2CCN(C(=O)C3CC(=O)N(c4ccc(C)cc4)C3)CC2)c1 (stereo not given)	-4	x	x	1	x
CCN(CC)CCNC(=O)c1ccccc1N	10	-4	4	x	x
CCOCCN1CCN(c2c(C)c(C)nc3cc(-c4cc(OC)cc(OC)c4)nn23)CC1	4	40	-40	45*	i
COc1ccc(OC)c(NC(=O)Cc2ccc(NC3=NC4CS(=O)(=O)CC4S3)cc2)c1 (stereo not given)	11	1	-1	-5	x
COc1ccc(-c2ccc(C(=O)NC3CCCCC3)c3occc23)c(C)c1	x	x	x	40*	i
CC(C)Sc1nnc(-c2ccc(S(=O)(=O)N3CCOCC3)cc2)n1C	-9	x	x	44*	i
Cc1nc(CSc2nsc(/C=C/N(C)C)c2C#N)cs1	x	17	-17	-93	x
Cc1cc(NC(=O)c2ccccc2)no1	-5	-31	31	3	x
c1cncc(CNc2ncnc3ccc(-c4ccc5c(c4)OCO5)cc23)c1	8	-4	4	28*	i
CCN(CCN(C)C)C(=O)C1CCN(S(=O)(=O)c2c(C)noc2/C=C/c2ccccc2F)CC1	4	25	-25	-20	x
Cc1ccccc1C(=O)OCC(=O)N(C)c1c(N)n(Cc2ccccc2)c(=O)[nH]c1=O	2	-14	14	22	x
Cc1noc(NS(=O)(=O)c2ccc(NC(=O)c3nn(-c4ccccc4)ccc3=O)cc2)c1C	-7	-13	13	-19	x
O=c1c[n+]([O-])c2ccccc2n1OCc1ccccn1	2	-4	4	37*	i
O=C1CC2C(CCC23OCCO3)c2ccc3ccccc3c21 (stereo not given)	x	23	-23	-33	x
Cc1cc(C(=O)Nc2sc3c(c2C#N)CCCC3)no1	-19	-9	9	-12	x
SMILES	UBC13 polyUb	SR-BI DiI inh	SR-BI uptake up	Neddyl block	Neddyl inh conf
COc1ccc(-n2ncc3c(NCCN4CCOCC4)ncnc32)cc1	8	-3	3	29	x
C#CCOCCOCCOCCNc1nc(N2CCOCC2)nc(N2CCN(C(=O)[C@H](Cc3cc4ccccc4[nH]3)n3cc([C@@H](N)Cc4ccc(O)cc4)nn3)CC2)n1	9	-9	9	-12	x
COc1cc(NC(=O)CN2c3cccc4cccc(c34)S2(=O)=O)cc(OC)c1OC	2	2	-2	31	x
O=C(COc1ccccc1)Nc1ccc(-c2nnc(-c3ccco3)o2)cc1	0	16	-16	39*	i
O=C(COC(=O)COc1ccccc1)NCCC1=CCCCC1	-4	-73	73*	-20	x
Cc1ccsc1/C=N/Nc1nc(Cl)c(Cl)cc1Cl	-7	30	-30	39*	i
CCOc1ccc(-c2cc(C(=O)Nc3ccc(C)c(NS(C)(=O)=O)c3)[nH]n2)c(C)c1	x	x	x	-23	x
Nc1c(C(=O)Nc2ccc3c(c2)OCCO3)nnn1Cc1cccc(F)c1	5	19	-19	40*	i
COc1cc(NC(=O)c2cccnc2)c(Cl)cc1NC(=O)c1ccccc1	2	55	-55	41*	i
COc1ccc(N2CC(O)=C(c3nc(-c4ccc(Cl)cc4)cs3)C2=N)cc1	-26	44	-44	20	x
CCNC(=S)N(CCN(C)C)Cc1cc2cc(OCC)ccc2[nH]c1=O	-4	-25	25	41*	i
